Data set [1] concerns Plasmodium falciparum. Briefly: Antiplasmodial activity against drug-resistant Plasmodium falciparum Dd2. The class given is functional, organism-based. The gist of the method: (§1)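 In vitro asexual P. falciparum growth inhibition, reported as IC50. The strains were chloroquine-sensitive 3D7; Dd2, resistant to CQ, SDX, PYR, MQ and CYC; TM90C6B, resistant to CQ, PYR and ATO; and 3D7r_MMV848, resistant to MMV692848. A standard antimalarial served as control for each resistant strain. Values are mean ± standard deviation of two independent experiments run in triplicate.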

Data set [2] has as its system Plasmodium falciparum. Put plainly: Antiplasmodial activity against drug-resistant Plasmodium falciparum 3D7r_MMV848. In kind it is functional, organism-based. In outline: as §1
Data set [3] concerns Plasmodium falciparum. Put plainly: Resistance index, ratio of IC50 for drug-resistant Plasmodium falciparum TM90C6B to IC50 for Plasmodium falciparum 3D7. In kind it is functional. In outline: (§2)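 Resistance index computed as IC50 against the resistant strain divided by IC50 against 3D7. IC50 values are mean ± standard deviation of two independent experiments in triplicate. Resistant strains: Dd2 (CQ, SDX, PYR, MQ, CYC), TM90C6B (CQ, PYR, ATO) and 3D7r_MMV848 (MMV692848).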

The subject of data set [4] is Plasmodium falciparum. Put plainly: Antiplasmodial activity against drug-resistant Plasmodium falciparum TM90C6B. In kind it is functional, organism-based. The gist of the method:
as §1

Data set [5] is described as follows: Cytotoxicity against human HepG2 cells. In kind it is toxicity, cell-based.
Data set [6] has as its system Plasmodium falciparum. Briefly: Resistance index, ratio of IC50 for drug-resistant Plasmodium falciparum Dd2 to IC50 for Plasmodium falciparum 3D7. In kind it is functional. In outline: as §2
Data set [7] can be described thus: Selectivity index, ratio of IC50 for human HepG2 cells to IC50 for Plasmodium falciparum 3D7. In kind it is toxicity. Conditions: HepG2 cells versus Plasmodium falciparum 3D7, read-out: Ratio IC50.
Data set [8] has as its system Plasmodium falciparum. Briefly: Resistance index, ratio of IC50 for drug-resistant Plasmodium falciparum 3D7r_MMV848 to IC50 for Plasmodium falciparum 3D7. The class given is functional. In outline: as §2
Data set [9] relates to Plasmodium falciparum. Put plainly: Antiplasmodial activity against Plasmodium falciparum 3D7. The class given is functional, organism-based. In outline:
as §1

For `CC1=C(C)[C@H]2[C@H](Cc3ccc(O)cc3)NC(=O)[C@]23OC(=O)C/C=C(/C)C(=O)[C@@H](C)C/C=C/[C@H]3[C@@H]1O`, the 50% inhibitory concentration (IC50) was 7 µM in the data set with Plasmodium falciparum [1]; 4 µM in the data set with Plasmodium falciparum [2]; 6 µM with Plasmodium falciparum [4]; more than 100 µM in data set [5]; 4.4 µM with Plasmodium falciparum [9]. For the same compound, the “Ratio IC50” value in the data set on Plasmodium falciparum [3] came out at 1.4; in the data set on Plasmodium falciparum [6], 1.6; in the data set with Plasmodium falciparum [8], 0.9. For the same compound, in data set [7], the selectivity ratio was more than 23.
`CC(C)c1c(C(=O)Nc2ccccc2)c(-c2ccccc2)c(-c2ccc(F)cc2)n1CC[C@@H](O)C[C@@H](O)CC(=O)O` [ATORVASTATIN]: the “Ratio IC50” value with Plasmodium falciparum [3] was more than 1428. The compound further returned an IC50 in the data set with Plasmodium falciparum [4] of more than 1 µM.
Regarding `CCc1nc(N)nc(N)c1-c1ccc(Cl)cc1` [PYRIMETHAMINE], the IC50 in the data set with Plasmodium falciparum [1] is more than 10 µM. In the data set with Plasmodium falciparum [6], the “Ratio IC50” value was more than 166.

(Values after ChEMBL document CHEMBL5584332, “Structure and Biosynthesis of Perochalasins A-C, Open-Chain Merocytochalasans Produced by the Marine-Derived Fungus Peroneutypa sp. M16” (J Nat Prod, 2024).)
